Data taken from the RNAGym collection of RNA variant scans (doi:10.1126/science.aae0568).
This sample holds only a part of the variants without activity.

B1: tRNA (parent)
chain: GUUCCGUUGGCGUAAUGGUAACGCGUCUCCCUCCUAAGGAGAAGACUGCGGGUUCGAGUCCCGUACGGAACG

Variants of: B1
Assay: yeast fitness relative to wild type (ratio to wild type); higher = fitter; tRNA-Arg(CCU), competitive growth, 37 C, YPD
Procedure, shortened: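 For this measurement, the tRNA-Arg(CCU) gene was varied by chemical synthesis at a 3% per-site mutation rate across 69 sites, and each variant was placed at the native genomic locus in Saccharomyces cerevisiae. The pooled strains went through a 24-hour competition in YPD at 37°C in six parallel replicates, with amplicons from start and end populations read by 100-nucleotide paired-end sequencing. Darwinian fitness relative to wild type followed from the change in each genotype's frequency. Genotypes needed ≥ 100 starting reads, and estimates < 0.5 were set to 0.5.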

| Variant | yeast fitness |
| --- | --- |
| GUUCCGUUGGCGUAAUCGUAACGCGUCUUCCUCCUAAGGAGAAGACUGCGGGAUCGAGUCCCGUAAGGAACG [G17C C29U U53A C66A] | ≤ 0.5 |
| GUUCCGUUGGCGUAAUCGUAACGCGUCUCCGUCCUAAGGAGAAGACUGCGGGUUCGAGUCCCGUACGGAACG [G17C C31G] | 0.634 |
| GUUCCGUUGGCGUAAUCCUAAAGCGUCUCCCUCCUAAGGAGAAGACUGCGGGUUCGAGUACCGUACGGAACG [G17C G18C C22A C60A] | 0.529 |
| GUUCCGUUGGCGUAAUCGUAACGCGUUUCCCUCCUGAGGAGAAGACUGCGGGUUCGAGUCCCGUACGGAACG [G17C C27U A36G] | 0.714 |
| GUUCCGUUGGCGUAAUCGUAACGCGUCUCCUUCCUAAGGAGCAGACUGCGGGGUCGAGUCCCGUACGGAACG [G17C C31U A42C U53G] | ≤ 0.5 |
| GUUCCGUUGGCGUAAUCCUAAAGCGUCUCCCUCCUAAGGAGAAGACUGCGGGUUCGAGUACCGUAUGGAACG [G17C G18C C22A C60A C66U] | 0.561 |
| GUUCCGUUGGCGUAAUCGUAACGGGUCUCCCUCCUAAGGAGAAGAGUGCGGGUUCGAGUCCCGUAUGGAACG [G17C C24G C46G C66U] | ≤ 0.5 |
| GUUCCGUUGGCGUAAUCGUAACGCGUCUCCCUCCUAAGGAGAAGACUGGGGGUUCGAGUCACGUACGGAACG [G17C C49G C61A] | ≤ 0.5 |
| GUUCCGUUGGCGUAAUCGUAACGCGUCUCCCUCCUAAGGAGAAGACUGCGGGUUUGAGUCCCGUACACAACG [G17C C55U G67A G68C] | ≤ 0.5 |
| GUUCCGUUGGCGUAAUCGUAACGGGUCACUCUCCUAAGGAGAAGACUGCGGGUUCGAGUCCCGUUCGGCACG [G17C C24G U28A C30U A65U A69C] | 0.571 |
| GUUCCGUUGGCGUAAUCGUAACGCGUCUCCCUCCUAAGGAGAAGAGUGCGGGUUCGUGUCCCAUACGGAACG [G17C C46G A57U G63A] | ≤ 0.5 |
| GUUCCGUUGGCGUAAUCGUAACGCGUCUCACUCGUACGGAGAAGACUGCGGGCUCGAGUCCCCUACGGAACG [G17C C30A C34G A37C U53C G63C] | ≤ 0.5 |
| GUUCCGUUGGCGUAAUCGUAACGCGUCUCCUUCCUAAGGAGCAGACUGAGGGUUCGAGUCCCGUACGGAACG [G17C C31U A42C C49A] | 0.534 |
| GUUCCGUUGGCGUAAUCGUAACGCGUCUCUCUCCUAAGGGGAAGACUGCGGGUUCGAGUCCCGUACGGAACG [G17C C30U A40G] | 0.686 |
| GUUCCGUUGGCGUAAUCGUAACGGGUCUCCCUCUUAAGGAGAAGACUGCGGGUUCGAGUCCCGUAUGGAACG [G17C C24G C34U C66U] | 0.548 |
| GUUCCGUUGGCGUAAUCGUAACGCGUCUCCCUCCUAAGGAGAAGACUGCGGGUUCGAGUCCCGUAAGGAACG [G17C C66A] | 0.575 |
| GUUCCGUUGGCGUAAUCGUAACGCGUCUCCCUCCUAAGGAGAAGACUGCGGGUUCGAGUACCGUACAGAACG [G17C C60A G67A] | ≤ 0.5 |
| GUUCCGUUGGCGUAAUCGUAACGCGUAUCCCUCCUAAGGAGAAGACUGCGGGUUCGAGUCGCGUACGGAACG [G17C C27A C61G] | ≤ 0.5 |
| GUUCCGUUGGCGUAAUCGUAACGCGUUUCCCUCCUAAGGAGAAGACUGCGGGUUCGAGUCCCGUACGGAACG [G17C C27U] | 0.617 |

| Variant | yeast fitness |
| --- | --- |
| GUUCCGUUGGCGUAAUCGUAACGCGUAUCCCUCCUAAGGAGAAGACUGCGGGUUCGAGUCCCGUACGGAACG [G17C C27A] | 0.674 |
| GUUCCGUUGGCGUAAUCGUAACGCGUGUCCCUCCUAAGGAGAAGACUGCGGGUUCGAGUCCCGUACGGAACG [G17C C27G] | 0.558 |
| GUUCCGUUGGCGUAAUCGUAACGCGUCUCUCUCCUGAGGAGAAGACUGCGGGUUCGAGUCCCGUACUGAGCG [G17C C30U A36G G67U A70G] | ≤ 0.5 |
| GUUCCGUUGGCGUAAUCGUAACGCGUCUCCCUCCUAAGGAGAAGACUGCGGGUUUGAGUCCCGUACGGUACG [G17C C55U A69U] | ≤ 0.5 |
| GUUCCGUUGGCGUAAUCGUAACGCGUUUCCCUCCUAAGGAGAAGACUGCGGGUUCGAGUCCCGUGCGGAACG [G17C C27U A65G] | 0.598 |
| GUUCCGUUGGCGUAAUCGUAACGCGUCUUCCACCUAAGGAGAAGAUUGCGGGUUCGAGUCCCGUACGGAACG [G17C C29U U32A C46U] | ≤ 0.5 |
| GUUCCGUUGGCGUAAUCGUAACGCGUCUCCUUCCUAUGGAAAAGACUACGGGUUCGAGUCCCGUACGGAACG [G17C C31U A37U G41A G48A] | ≤ 0.5 |
| GUUCCGUUGGCGUAAUCGUAACGCGUCUCCCUCAUAAGGAGAAGACUGCGGGUUCGCGUCCCGUACGGAACG [G17C C34A A57C] | 0.561 |
| GUUCCGUUGGCGUAAUCCUAACGCGUCUCCCUCCUAAGGAGAAGACUGCGGGUUCGAGUCCCGUACGGUACG [G17C G18C A69U] | ≤ 0.5 |
| GUUCCGUUGGCGUAAUCGUAACGGGUCUCCCUCCUAAGGAGAAGAGUGCGGGUUCGAGCCCCGUACGGAACG [G17C C24G C46G U59C] | ≤ 0.5 |
| GUUCCGUUGGCGUAAUCGUAACGCGUCUCGCUCCUAAGGAGAAGACUGCGGGUUCGAGUGCCGUACGGAACG [G17C C30G C60G] | 0.904 |
| GUUCCGUUGGCGUAAUCGUAACGCGUCUCCCUCCUAAGGAGAAGACUGCGGGUUCGAGUUCCGUACGGAACG [G17C C60U] | 0.597 |
| GUUCCGUUGGCGUAAUCGUAACGCGUCUCCCUCCUAAGGAGAAGACUGCGGGUUCGAGUGCCGUACGGAACG [G17C C60G] | ≤ 0.5 |
| GUUCCGUUGGCGUAAUCGUAACGGGUCACUCUCCUAAGGAGAAGACUGCGGAUUCGAGUCCCGUACGGAACG [G17C C24G U28A C30U G52A] | ≤ 0.5 |
| GUUCCGUUGGCGUAAUCGUAACGCGUCUUCCUCCUACGGAGAAGACUGCGGGUUCGAGUCCCGUACAGAACG [G17C C29U A37C G67A] | 0.575 |
| GUUCCGUUGGCGUAAUCGUAACGGGUCACUCUCCUAAUGAGAAGACUGCGGGUUCGAGUCCCGUUCGGCACG [G17C C24G U28A C30U G38U A65U A69C] | ≤ 0.5 |
| GUUCCGUUGGCGUAAUCGUAACGCGUAUCCCCCCUAAGGAGAAGACUGCGGGUUCGAGUCACGUAUGGAACG [G17C C27A U32C C61A C66U] | ≤ 0.5 |
| GUUCCGUUGGCGUAAUCGUAACGCGUCUCCCUCUUAAGGAGAAGACUGCGGGUUCGAGUCCCGUACGAAACG [G17C C34U G68A] | 0.536 |
| GUUCCGUUGGCGUAAUCGUAACGCGUCUCCCUCCUAAGGAGAAGAUUGCCGGUUAGAGUCCCAUAUGGAACG [G17C C46U G50C C55A G63A C66U] | ≤ 0.5 |
